According to ChEMBL document CHEMBL2311257, “Synthesis and antioxidant activity of thymol and carvacrol based Schiff bases” (Bioorg Med Chem Lett, 2013):
Values after ≈ are worked out from the molar mass of the structure shown. Active and inactive are the calls of the source. No cut-off for these calls is given here.

Columns and labels:
Type in all cases: functional
[1] = tested on: Radical scavenging activity; assay: Antioxidant activity assessed as DPPH radical scavenging activity in chloroform solution at 5 ug/mL
[2] = tested on: Radical scavenging activity; assay: Antioxidant activity assessed as DPPH radical scavenging activity in chloroform solution at 100 ug/mL
[3] = tested on: Radical scavenging activity; assay: Antioxidant activity assessed as DPPH radical scavenging activity in ethanol solution at 100 ug/mL
Method in brief: (§1)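 Compound dissolved in ethanol, then ethanolic DPPH added. Incubated 30 min in the dark. DPPH decrease read as absorbance at 517 nm against an ethanol blank, with ascorbic acid as reference. % activity = [(A0 − Ai)/A0] × 100, where A0 is absorbance without compound and Ai with compound. IC50 taken from activity across concentrations.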

[4] = tested on: Radical scavenging activity; assay: Antioxidant activity assessed as DPPH radical scavenging activity in chloroform solution
[5] = tested on: Radical scavenging activity; assay: Antioxidant activity assessed as DPPH radical scavenging activity in ethanol solution at 25 ug/mL; method in brief: as §1
[6] = Antioxidant activity assessed as ABTS radical scavenging activity at 5 ug/mL
Method in brief: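 ABTS radical cation solution diluted in ethanol to an absorbance of 0.7–0.9 at 734 nm, 30 °C. Equal volume added to ethanolic compound solution (5 µg/mL). Absorbance read after 1 min and converted to percent inhibition.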

[7] = tested on: Radical scavenging activity; assay: Antioxidant activity assessed as DPPH radical scavenging activity in chloroform solution at 50 ug/mL
[8] = tested on: Radical scavenging activity; assay: Antioxidant activity assessed as DPPH radical scavenging activity in ethanol solution at 5 ug/mL; method in brief: as §1
[9] = tested on: Radical scavenging activity; assay: Antioxidant activity assessed as DPPH radical scavenging activity in ethanol solution at 10 ug/mL; method in brief: as §1
[10] = tested on: Radical scavenging activity; assay: Antioxidant activity assessed as DPPH radical scavenging activity in chloroform solution at 25 ug/mL
[11] = tested on: Radical scavenging activity; assay: Antioxidant activity assessed as DPPH radical scavenging activity in ethanol solution at 50 ug/mL; method in brief: as §1
[12] = tested on: Radical scavenging activity; assay: Antioxidant activity assessed as DPPH radical scavenging activity in ethanol solution; method in brief: as §1
[13] = tested on: Radical scavenging activity; assay: Antioxidant activity assessed as DPPH radical scavenging activity in chloroform solution at 10 ug/mL

SMILES | Activity [1] [%] | Activity [2] [%] | Activity [3] [%] | IC50 [4] [µg/mL] | Activity [5] [%] | Activity [6] | Activity [7] [%] | Activity [8] [%] | Activity [9] [%] | Activity [10] [%] | Activity [11] [%] | IC50 [12] [µg/mL] | Activity [13] [%]
COc1cc(/C=N/c2cc(C(C)(C)C)c(O)cc2C)cc(OC)c1 | 27 | 89.5 | 80.4 | 19.62 (≈ 59.9 µM) | 66.1 | Active | 86.6 | 26.3 | 43.8 | 67.9 | 76.9 | 20.2 (≈ 61.7 µM) | 36.8
COc1cc(/C=N/c2cc(C)c(O)cc2C(C)C)cc(OC)c1OC | 19.7 | 88 | 87.4 | 25.2 (≈ 73.4 µM) | 66.1 | Active | 75.7 | 26.4 | 45.7 | 64.2 | 76.5 | 19.05 (≈ 55.5 µM) | 41.8
Cc1cc(O)c(C(C)C)cc1/N=C/c1ccc(O)cc1 | 26 | 93 | 92.9 | 13.32 (≈ 49.5 µM) | 77.1 | Active | 84.5 | 24.4 | 51.8 | 70.2 | 89.8 | 9.02 (≈ 33.5 µM) | 50
COc1ccc(/C=N/c2cc(C(C)C)c(O)cc2C)cc1 | 21.8 | 90.2 | 88.5 | 15.79 (≈ 55.7 µM) | 77.5 | Active | 87.7 | 27.3 | 43.3 | 74.1 | 85 | 12.54 (≈ 44.3 µM) | 44.6
COc1cc(/C=N/c2cc(C)c(O)cc2C(C)C)cc(OC)c1 | 20.4 | 88.4 | 85.8 | 25.79 (≈ 82.3 µM) | 65.7 | Active | 79.1 | 27.5 | 40.7 | 61.7 | 74.2 | 22.02 (≈ 70.3 µM) | 39.3
COc1cc(/C=N/c2cc(C(C)(C)C)c(O)cc2C)cc(OC)c1OC | 17.3 | 91.8 | 84.4 | 18.6 (≈ 52 µM) | 65.4 | Active | 81.7 | 25.9 | 44.9 | 75.8 | 81 | 18.79 (≈ 52.6 µM) | 45.2
Cc1cc(O)c(C(C)(C)C)cc1/N=C/c1cc(Br)c(O)c(Br)c1 | 24.2 | 95.3 | 95.8 | 10.69 (≈ 24.2 µM) | 82.8 | Active | 85.7 | 23.9 | 49 | 78.5 | 95.8 | 7.55 (≈ 17.1 µM) | 50.3
Cc1cc(O)c(C(C)(C)C)cc1/N=C/c1cc(Br)cc(Br)c1O | 24.6 | 90.7 | 90.1 | 13.46 (≈ 30.5 µM) | 72.7 | Active | 86.1 | 26.7 | 48.2 | 76.4 | 88.8 | 11.45 (≈ 26 µM) | 45.2
Cc1cc(O)c(C(C)(C)C)cc1/N=C/c1ccc(O)cc1 | 31 | 92.6 | 94.6 | 14.26 (≈ 50.3 µM) | 70.9 | Active | 82.3 | 31 | 50.8 | 63.3 | 89.3 | 8.77 (≈ 30.9 µM) | 49.6
COc1ccc(/C=N/c2cc(C(C)(C)C)c(O)cc2C)cc1OC | 22.6 | 87.1 | 90 | 22.05 (≈ 67.3 µM) | 62.2 | Active | 82.1 | 27.4 | 49 | 72 | 81.9 | 17.03 (≈ 52 µM) | 35.3
Cc1cc(O)c(C(C)C)cc1/N=C/c1ccccc1O | 23.9 | 91 | 88.3 | 14.77 (≈ 54.8 µM) | 70.7 | Active | 88.1 | 29.2 | 49.3 | 70.6 | 82 | 11.79 (≈ 43.8 µM) | 47.1
Cc1cc(/N=C/c2cc(Br)cc(Br)c2O)c(C(C)C)cc1O | 28.1 | 88.5 | 90.8 | 18.73 (≈ 43.9 µM) | 72 | Active | 77.4 | 31.5 | 47.3 | 65.8 | 79.3 | 11.97 (≈ 28 µM) | 44.4
COc1cc(/C=N/c2cc(C(C)C)c(O)cc2C)cc(OC)c1 | 21.8 | 89.1 | 78.4 | 25.47 (≈ 81.3 µM) | 62.9 | Active | 84.2 | 24.5 | 40.4 | 59.5 | 71.5 | 26.71 (≈ 85.2 µM) | 37
Cc1cc(O)c(C(C)C)cc1/N=C/c1cc(Br)cc(Br)c1O | 24.3 | 85.3 | 88.7 | 19.19 (≈ 44.9 µM) | 75.9 | Active | 78.1 | 26.8 | 44.2 | 68.3 | 85.9 | 12.76 (≈ 29.9 µM) | 45.1
Cc1cc(/N=C/c2ccc(O)cc2)c(C(C)C)cc1O | 36.1 | 88.1 | 92.2 | 15.13 (≈ 56.2 µM) | 70.4 | Active | 75.9 | 33.7 | 48.6 | 66.2 | 82.9 | 9.76 (≈ 36.2 µM) | 42.8
COc1ccc(/C=N/c2cc(C(C)(C)C)c(O)cc2C)cc1 | 19.7 | 89.8 | 90.6 | 17.55 (≈ 59 µM) | 65 | Active | 87.3 | 29.2 | 50 | 82.6 | 83.4 | 13.92 (≈ 46.8 µM) | 36.3
COc1cc(/C=N/c2cc(C(C)C)c(O)cc2C)cc(OC)c1OC | 20.7 | 89.9 | 83.1 | 22.03 (≈ 64.1 µM) | 65.4 | Active | 82.9 | 26 | 41.6 | 68.2 | 73.3 | 22.96 (≈ 66.9 µM) | 39.8
COc1ccc(/C=N/c2cc(C)c(O)cc2C(C)C)cc1OC | 25.4 | 89.8 | 87.8 | 20.1 (≈ 64.1 µM) | 67.5 | Active | 82.3 | 29.1 | 44.1 | 64.2 | 75.5 | 18.12 (≈ 57.8 µM) | 43
COc1ccc(/C=N/c2cc(C)c(O)cc2C(C)C)cc1 | 34.2 | 88.7 | 89.5 | 16.24 (≈ 57.3 µM) | 69.2 | Active | 78.4 | 30.9 | 47.5 | 67.1 | 78.9 | 13.5 (≈ 47.6 µM) | 41
Cc1cc(/N=C/c2ccccc2O)c(C(C)C)cc1O | 32.6 | 90.4 | 89.3 | 16.09 (≈ 59.7 µM) | 70.6 | Active | 86.1 | 33 | 46.8 | 65.1 | 79.9 | 11.61 (≈ 43.1 µM) | 40.8
Cc1cc(O)c(C(C)C)cc1/N=C/c1cc(Br)c(O)c(Br)c1 | 25.2 | 90.1 | 95.2 | 17.98 (≈ 42.1 µM) | 78.7 | Active | 77.4 | 24.1 | 51.8 | 69.2 | 92.3 | 8.33 (≈ 19.5 µM) | 46.1
